Experimental data: the EternaBench riboswitch data

System: MS2 coat protein
Test: apparent Kd, MS2 coat protein; higher = weaker binding; RNA-MaP array; FMN 200 µM where present
In short: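 Green signal was scaled to red-channel RNA signal and control-cluster median Fmax, and the apparent Kd was taken as the median of filtered per-cluster binding-curve fits. The binding series used SNAP-549-labelled MS2 coat protein from 0.7 or 1.5 nM, doubling to 3 µM, on designs transcribed by stalled E. coli RNA polymerase on Illumina sequencing-chip clusters. Each series ran without and then with constant ligand in 100 mM Tris-HCl pH 7.5, 80 mM KCl, 4 mM MgCl2, BSA, DTT, yeast tRNA and Tween-20.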

[1] = designed as: OFF switch for flavin mononucleotide, no ligand
[2] = ligand present: flavin mononucleotide, designed as: OFF switch for flavin mononucleotide
[3] = designed as: ON switch for flavin mononucleotide, no ligand
[4] = ligand present: flavin mononucleotide, designed as: ON switch for flavin mononucleotide

| Sequence | apparent Kd [1] | apparent Kd [2] | apparent Kd [3] | apparent Kd [4] |
| --- | --- | --- | --- | --- |
| UUGGGACAUGAGGAUCACCCAUGUAAGGAUAUUGGCGCGCCGGCUCUGUCUGUUCCGCCGAGAAGGUACACGUU | 104 nM | 173 nM |  |  |
| GGCCGGGCAGGAUAUACAUGAGGAUCACCCAUGUAUAUCCUUCAGCAUGGAUCCUCAUGUAGAAGGGCCCGGCC | 13.2 nM | 11.9 nM |  |  |
| CUUACGCGAGGAUAUACAUGAGGAUCACCCAUGUAACGGUGUGUAAUAUAUAUUGCGUGUAGAAGGUGUGUGGG | 87 nM | 101 nM |  |  |
| UGUGCGUCAGGAUAUUCUAUUUAUUACAUGAGGAUCACCCAUGUGAAUGUACAAGGGUGUGAAGAAGGGACUUGUC | 686 nM | 526 nM |  |  |
| GGGAAGUUAGGAUAUGCUGCUCGUCACUUGCGUGAUGAGUAGCAGAAGGAACAUGAGGAUCACCCAUGUAAAAA | 31.9 nM | 37.6 nM |  |  |
| GAUCGAGAACUCACGGCGUUGCACAUGAGGAUCACCCAUGUGCAGGAUAUGGCCGCCGUCGGAGGCCAGAAGGGCACAGUAGGU | 10.2 nM | 20 nM |  |  |
| GGGCGUUGGGAGAAGGUACAUUAAAUUAGUUUAACAUGAGGAUCACCCAUGUAAGGAUAUCCCAUCGUGUAAUAUUAUACAGCC | 11 nM | 13.8 nM |  |  |
| UUACCUUAUGAGAAGGCGGUCAUGAAACAUGAUCGAGGAUAUCAUGUAAACAUGAGGAUCACCCAUGUAUGGGUAUUAUGGUAG |  |  | 303 nM | 52 nM |
| ACCAAUGCAGGAUAUACAUGAGGAUCACCCAUGUAUAACCUACAUAGAUGAUUAUCAUGUAGAAGGGCAUUGGA | 11.7 nM | 8.43 nM |  |  |
| CAAUUCCGAGGAUAUACAUGAGGAUCACCCAUGUCGGGCCUCAGCGUUUAGCGCGUAAGUAGAAGGUGGGUUUC | 30.4 nM | 41.1 nM |  |  |
| GUAGCUAUCGGAGGAUAUUCAUACCGGAAACGGACAUGAGGAUCACCCAUGUGCCGAAAGGCUUGGGAGAAGGCCGAUAGCUAC |  |  | 297 nM | 18.5 nM |
| UUAAAUCAUGUAGGAUAUGCAUGGCGAAGCUACGCAGAAGGACAUGAGGAUCACCCAUGUUAUAGCGUCUGGAAACAGAUGCAA | 101 nM | 177 nM |  |  |
| UAUAUACAUGAGGAUCACCCAUGUCAGGAUAUUAGAUAUAUAUAUACAUAUAAUUAUUUAAGAAGGGACACUAA | 43.8 nM | 46 nM |  |  |
| AUAUAUAUAUAAGGAUAUGUAUAUCCAACAUGAGGAUCACCCAUGUUGAGGAUCACCCAUGUAAAGCAGAAGGUAUAUAUAUAU |  |  | 29.1 nM | 18 nM |
| UCGAGCAGGGAAUGGUCGCUGAAGUAGGAUAUCCGCGUGGCCGUCCACAUGAGGAUCACCCAUGUGGAGAAGGGCUACAGCGAA | 6.07 nM | 6.58 nM |  |  |
| GUCAGCUCGUGAGGAUAUACUACACUGCUUCGGCAGUGUAUUAAGAUCACAUGAGGAUCACCCAUGUAGAAGGCACGAGCUGAU | 5.95 nM | 17 nM |  |  |
| AGUGUCAUCCAGAAGGCCUCAUGACAUGAGGAUCACCCAUGUUAUCAUGGGAGGAUAUGGAUGAUACAGCUACGUUUCGUAGCA |  |  | 90.5 nM | 25.4 nM |
| UUUAAGCGAGGAUAUACAUGAGGAUCACCCAUGUCAAGUAUUCUUGACGCCGUGCUCUGUAGAAGGCGCAAUUA | 65.2 nM | 522 nM |  |  |
| GUAGCUAUCGGAGGAUAUCCUCAGCGGAAACGCACAUGAGGAUCACCCAUGUAAAUAAAUAAUUAAGAGAAGGCCGAUAGCUAC |  |  | 706 nM | 55 nM |
| UAAGUACAGAAGUACUCCGGGUCCAGAAGGGACAUGAGGAUCACCCAUGUACCGUUGAUUGCUUGUCAGGAUAUGGACCCGGCC | 6.83 nM | 25.7 nM |  |  |
